For orientation: EC50 means the midpoint of the concentration-response curve.

SMILES strings stand for the structures.

In one experiment the target is T1, Thyroid hormone receptor (Homo sapiens, UniProt P10827+P10828).
T1 sequence (P10827 whole entry): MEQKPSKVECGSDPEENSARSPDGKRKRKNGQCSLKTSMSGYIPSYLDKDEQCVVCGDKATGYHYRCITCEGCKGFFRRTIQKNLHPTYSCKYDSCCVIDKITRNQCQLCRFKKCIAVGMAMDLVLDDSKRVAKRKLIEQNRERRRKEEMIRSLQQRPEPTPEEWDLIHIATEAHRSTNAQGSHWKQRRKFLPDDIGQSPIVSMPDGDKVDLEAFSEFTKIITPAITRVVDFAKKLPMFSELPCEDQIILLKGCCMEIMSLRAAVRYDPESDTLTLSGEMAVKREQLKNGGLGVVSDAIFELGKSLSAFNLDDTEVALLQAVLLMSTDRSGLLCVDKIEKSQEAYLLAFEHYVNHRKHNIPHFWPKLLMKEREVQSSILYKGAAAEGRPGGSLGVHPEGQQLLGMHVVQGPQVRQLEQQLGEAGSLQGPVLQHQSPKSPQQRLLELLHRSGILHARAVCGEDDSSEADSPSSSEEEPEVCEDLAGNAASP
T1 sequence (P10828 whole entry): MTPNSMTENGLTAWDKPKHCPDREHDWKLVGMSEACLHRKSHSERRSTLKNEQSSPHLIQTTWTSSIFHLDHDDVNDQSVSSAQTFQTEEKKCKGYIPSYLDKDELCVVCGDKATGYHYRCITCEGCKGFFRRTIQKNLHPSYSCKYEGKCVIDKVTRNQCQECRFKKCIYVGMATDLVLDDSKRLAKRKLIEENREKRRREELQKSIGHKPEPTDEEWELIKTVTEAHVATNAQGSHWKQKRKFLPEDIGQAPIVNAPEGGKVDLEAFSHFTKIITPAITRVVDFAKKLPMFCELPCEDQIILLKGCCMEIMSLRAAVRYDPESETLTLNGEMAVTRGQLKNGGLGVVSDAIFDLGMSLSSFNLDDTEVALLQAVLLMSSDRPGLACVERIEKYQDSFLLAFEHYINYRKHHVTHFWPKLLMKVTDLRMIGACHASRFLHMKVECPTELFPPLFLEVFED
Description: Agonist activity at THR in HepG2 cells by whole cell assay. The format is functional, cell-based.

The subject of experiment [1] is Mus musculus. The experiment can be described thus: Increase in heart weight in C57BL/6J mouse at 0.1 mg/kg, po after 11 days. The format is functional. The method in brief: (§1)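 C57BL/6J mice, 10-12 per group, dosed orally by gavage once daily for 11 days in solutol/ethanol/water 10:10:80. Doses were 0.1, 0.3 and 3.0 mg/kg, given as the ethyl ester. At study end, heart rate was measured by non-invasive tail cuff, then the animals were sacrificed and hearts weighed. Heart weight change is expressed versus control.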

For experiment [2], the system named is Mus musculus. Description: Increase in heart weight in C57BL/6J mouse at 0.3 mg/kg, po after 11 days. The format is functional. In outline:
as §1

Experiment [3] deals with Mus musculus. Description: Increase in heart weight in C57BL/6J mouse at 3.0 mg/kg, po after 11 days. The experiment is classed as functional. The method in brief: as §1
The subject of experiment [4] is Mus musculus. The experiment can be described thus: Reduction in serum cholesterol in NMIR mouse at 0.1 mg/kg, po after 7 days. The format is functional. Further details: scale not given: the % may be the effect or the level left. The method in brief: (§2)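 At study end, blood was taken retro-orbitally. Serum cholesterol (and triglycerides) were measured enzymatically with commercial kits on an autoanalyzer. Reduction is expressed as percent versus the control group.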

Experiment [5] has as its system Mus musculus. Description: Reduction in serum cholesterol in NMIR mouse at 0.3 mg/ kg, po after 7 days. The format is functional. Further details: scale not given: the % may be the effect or the level left. In outline: as §2
In experiment [6] the test system is Mus musculus. The experiment can be described thus: Reduction in serum cholesterol in NMIR mouse at 1.0 mg/ kg, po after 7 days. Further details: scale not given: the % may be the effect or the level left. The experiment is classed as functional. In outline:
as §2

Experiment [7] has as its system Mus musculus. The experiment can be described thus: Reduction in serum cholesterol in NMIR mouse at 3.0 mg/ kg, po after 7 days. Further details: scale not given: the % may be the effect or the level left. The format is functional. The method in brief: as §2

`COc1ccc(Oc2c(Br)cc3oc(C(=O)O)cc3c2Br)cc1C(C)C`: the EC50 on Thyroid hormone receptor came to 1000 nM.

As to `O=C(O)c1cc2c(Br)c(Oc3ccc(O)c(C(=O)c4ccc(F)cc4)c3)c(Br)cc2o1`, on Thyroid hormone receptor, the concentration for a half-maximal effect (EC50) was determined as 210 nM.

As to `Cc1cc2c(CC(=O)O)coc2c(C)c1Oc1ccc(O)cc1`, on Thyroid hormone receptor, the 50% effective concentration (EC50) is 1000 nM.

Regarding `O=C(O)c1cc2c(Br)c(Oc3ccc(O)c(C(O)c4ccc(F)cc4)c3)c(Br)cc2o1` (centres undefined), the midpoint of the response on Thyroid hormone receptor, the EC50, lay at 22 nM.

`CC(C)c1cc(Oc2ccc3oc(C(=O)O)cc3c2)ccc1O` yielded a concentration giving a half-maximal response (EC50) on Thyroid hormone receptor of 1000 nM.

Consider `Cc1cc(CC2SC(=O)NC2=O)cc(C)c1Oc1ccc(O)c(C(C)C)c1` (centres undefined), for which, on Thyroid hormone receptor, the EC50 was 0.08 nM.

As for `CC(C)c1cc(Oc2c(C(C)C)cc(CC3SC(=O)NC3=O)cc2C(C)C)ccc1O` (centres undefined), the EC50 on Thyroid hormone receptor turned out to be 70 nM.

At Thyroid hormone receptor, `Cc1cc2oc(C(=O)O)cc2c(C)c1Oc1ccc(O)c(C(C)C)c1` had an EC50 of 110 nM.

For the molecule `Cc1cc2c(CC(=O)O)coc2c(C)c1Oc1ccc(O)c(C(C)C)c1`, the Activity in the experiment on Mus musculus [1] amounted to 12%; in the experiment on Mus musculus [2], 17%; in the experiment with Mus musculus [3], 27%; in the experiment on Mus musculus [4], 32%; in the experiment on Mus musculus [5], 34%; with Mus musculus [6] it was 39%. Besides, in the experiment with Mus musculus [7], the Activity was 41%. At Thyroid hormone receptor, this molecule yielded an EC50 of 0.3 nM.

`Cc1ccc(CC2CC(=O)NC(=O)S2)c(C)c1Oc1ccc(O)c(C(C)C)c1` (centres undefined): it took 0.06 nM to reach a half-maximal effect on Thyroid hormone receptor (EC50).

`CC(C)c1cc(Oc2c(Br)cc3oc(C(=O)O)cc3c2Br)ccc1O` returned an EC50 at Thyroid hormone receptor of 7 nM.

`Cc1cc2c(c(C)c1Oc1ccc(O)c(C(C)C)c1)CC(CC(=O)O)O2` (centres undefined) displayed an EC50 at Thyroid hormone receptor of 5.1 nM.

Source of the values: ChEMBL document CHEMBL1139981, “Novel heterocyclic thyromimetics. Part 2” (Bioorg Med Chem Lett, 2007).
